# Assay outcomes from PubChem BioAssay.
# Most compounds without a hit are left out; they make up all but 4.2% or so of the library.
# GAA850 FXN act: activators of GAA850 frataxin (FXN) promoter | HEK293 lucGAA850 FXN promoter luciferase reporter, 24 h; percent of 10 µM SAHA response | activation, % at 6 µM | hit rate 0.56% among 360,000 | AID 540364;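 active means activation above the average of all compounds screened plus 3 SD, cutoff fixed separately per campaign, cut at about 7.5% in these data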;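 further: 0% = DMSO wells and 100% = 10 µM SAHA wells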
# M18AAP inhibitor: PfM18AAP enzyme inhibition; hit rate 1.2% among 290,000; recombinant PfM18AAP, H-Glu-NHMec fluorogenic cleavage; inhibition, % at 7.35 µM;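 active means inhibition above the campaign mean inhibition over all tested compounds plus 3 SD, cut at about 28% in these data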;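 further: 0% = plate median of test compound wells and 100% = 2 mM ZnCl2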
# CTSL1 counter: blocks F. hepatica cathepsin L1 in PFM18AAP counter-screen | AID 1906 | recombinant F. hepatica cathepsin L1, Z-Leu-Arg-MCA fluorescence | inhibition, % at 5.96 µM | hit rate 0.49% among 300,000;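 active means inhibition above the mean of all tested compounds plus 3 SD, set per screening campaign, cut at about 17% in these data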;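 further: 0% = plate median of test compound wells and 100% = 1 µM Z-Phe-Ala-diazomethylketone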
# AHR activator: activates the human aryl hydrocarbon receptor | activation, % at 5 µM | AHR-responsive luciferase reporter cells, luminescence | hit rate 2.5% among 320,000; in the data active means activation above about 47%;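 further: 0% = vehicle wells and 100% = reference agonist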
# Target sequence (P35869 whole entry, looked up): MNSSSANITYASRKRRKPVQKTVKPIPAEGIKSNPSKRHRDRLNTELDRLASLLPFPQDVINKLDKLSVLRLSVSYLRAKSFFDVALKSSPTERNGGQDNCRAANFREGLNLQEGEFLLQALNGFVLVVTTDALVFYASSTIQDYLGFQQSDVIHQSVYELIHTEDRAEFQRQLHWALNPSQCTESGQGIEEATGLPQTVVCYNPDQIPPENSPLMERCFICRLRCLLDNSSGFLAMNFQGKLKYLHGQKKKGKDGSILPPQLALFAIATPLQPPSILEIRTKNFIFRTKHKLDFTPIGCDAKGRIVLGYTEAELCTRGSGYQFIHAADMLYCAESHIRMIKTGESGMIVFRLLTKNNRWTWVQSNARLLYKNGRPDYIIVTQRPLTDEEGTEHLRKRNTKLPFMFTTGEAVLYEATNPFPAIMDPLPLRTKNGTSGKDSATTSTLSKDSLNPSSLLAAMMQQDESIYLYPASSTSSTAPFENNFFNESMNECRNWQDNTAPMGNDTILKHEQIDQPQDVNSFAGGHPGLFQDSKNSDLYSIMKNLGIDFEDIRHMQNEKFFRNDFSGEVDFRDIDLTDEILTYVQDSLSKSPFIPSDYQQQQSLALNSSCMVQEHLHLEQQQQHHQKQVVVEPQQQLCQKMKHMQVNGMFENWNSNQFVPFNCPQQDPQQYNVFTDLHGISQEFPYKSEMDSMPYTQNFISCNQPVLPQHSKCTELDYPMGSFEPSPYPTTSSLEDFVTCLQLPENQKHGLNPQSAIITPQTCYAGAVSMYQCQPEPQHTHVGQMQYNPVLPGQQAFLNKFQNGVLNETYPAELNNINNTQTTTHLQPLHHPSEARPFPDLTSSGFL
# HDAC3 inhib: inhibitors of human histone deacetylase 3; O15379; recombinant HDAC3, fluorogenic peptide/trypsin coupled, fluorescence; inhibition, % at 8.3 µM; hit rate 0.15% among 320,000; AID 2718; in the data active means inhibition above about 26%, passing the limit was not always enough; inconclusive means no clear call, values can overlap the other calls
# SENP1 FRET inh: inhibitors of human SENP1 SUMO protease catalytic domain. recombinant SENP1 catalytic domain, CyPet-SUMO1-YPet FRET cleavage. Q9P0U3. AID 624204. inhibition, % at 10 µM. hit rate 0.21% among 360,000;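 active means inhibition at least 30% at 10 µM, raw YFP signal under a set limit, fluorescence ratio 0.5 to 1.5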;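 further: 0% = enzyme with DMSO and 100% = no enzyme wells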
#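 Test system: recombinant human SENP1 catalytic domain, His6-tagged / Medium: pH 8 Tris buffer with EDTA, NaCl, BME, BSA, NP40, catalase / Also added: SUMO1 FRET substrate flanked by Cypet and Ypet, 25 nM / Times: 50 min reaction at room temperature / Signal: FRET, CFP and YFP emission / Control set: no-enzyme low control and enzyme-plus-DMSO high control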
# * hit, by the source's call; ? = inconclusive; nt = not tested or not shown.
SMILES,GAA850 FXN act,M18AAP inhibitor,CTSL1 counter,AHR activator,HDAC3 inhib,SENP1 FRET inh
O=C(N/N=C\c1ccc(Sc2ccccn2)o1)c1cccc(Br)c1,-3,2,1,61*,6,3
CC(C)Cn1c(N)c(C(=O)COC(=O)[C@H](C)NC(=O)c2ccccc2Cl)c(=O)n(C)c1=O,0,nt,20*,9,10,-2
O=C(Nc1cccc(C(=O)Nc2cccc(Br)c2)c1)c1ccccc1,2,-4,-2,20,14,1
Cc1ccc(-c2c(C(=O)Nc3ccccc3C)c(C)[nH]c(=S)c2C#N)o1,0,26,0,7,-4,1
O=C(CSc1nc2ccccc2[nH]1)N=Nc1c(O)[nH]c2ccccc12,3,11,0,53*,1,1
O=C(Nc1ccccc1C(=O)NC(Cc1ccc(O)cc1)C(=O)O)c1ccccc1 (stereo unspecified),1,-4,1,0,10,3
CN(Cc1ccccc1)c1nccn2ccnc12,2,nt,nt,nt,nt,-1
Clc1cccc(C2Nc3cccc4cccc(c34)N2)c1,2,32*,-2,22,3,7
CCn1c(SCc2nc3ccccc3c(=O)[nH]2)nc2ccccc2c1=O,4,-2,9,67*,0,0
CCn1c2ccc(F)cc2c2nc3ccccc3nc21,7,-2,0,59*,2,-22
CC(C)CC(=O)NC(=S)Nc1ccccc1N1CCCC1,1,-3,20*,12,-3,1
CCCn1c2ccccc2c2nc3ccccc3nc21,6,-4,2,79*,4,-20
CCc1nc2nc(C)c(NS(=O)(=O)c3ccc(C4CCCCC4)cc3)c(=O)n2[nH]1,1,4,-4,1,8,0
Cc1ccc(C2=NS(=O)(=O)N(C)C(C(=O)Nc3ccc4c(c3)OCO4)=C2)cc1,0,6,4,53*,-1,-4
COc1cc(NCC2COc3c(ccc(OC)c3OC)C2=O)c([N+](=O)[O-])cc1OC (stereo unspecified),nt,nt,nt,nt,nt,-4
CCCC(=O)Nc1c(-c2ccccc2Cl)c(=O)c2ccccc2n1C,1,6,4,2,-7,-1
O=c1oc2cc(O)ccc2cc1-c1nc2c(s1)CCc1ccccc1-2,5,4,2,14,-48,-24
CC(/C=C/C(=O)c1ccc(C)cc1)=C\c1ccccc1,3,2,5,64*,-4,-1
Cc1cc(C)c2c(N)c(C(=O)Nc3cccc(C)c3C)sc2n1,-2,3,7,68*,nt,-46
COc1ccc([C@@H]2[C@@H]3C(=O)N(C(C)(C)C)C(=O)[C@@H]3[C@]3(Cc4ccccc4)C(=O)N(c4cccc(F)c4)C(=O)N23)cc1,-1,nt,-1,2,11,1
O=[N+]([O-])c1ccc2nc(SCc3cn4cccnc4n3)[nH]c2c1,2,1,-5,51*,nt,0
COc1ccc(S(=O)(=O)Nc2c(C(=O)O)[nH]c3ccccc23)cc1OC,0,-3,-6,55*,-1,-4
O=C(C=NNc1ccccc1)c1ccccc1,2,nt,nt,nt,nt,3
COc1ccc(NC(=S)Nc2ccc3nsnc3c2)cc1,4,16,99*,34,-1,-28
CC(=O)Nc1ccc(NC(=O)CSc2ncc(C(=O)Nc3ccc(Cl)cc3)c(=O)n2C)cc1,3,nt,11,68*,1,-2
SMILES,GAA850 FXN act,M18AAP inhibitor,CTSL1 counter,AHR activator,HDAC3 inhib,SENP1 FRET inh
COc1ccc(C2=Cc3ccc(OC(C)=O)cc3OC2)cc1,3,nt,nt,nt,nt,-78
COc1ccc2[nH]cc(C(=O)CCl)c2c1,-3,6,74*,4,2,-2
Cc1ccccc1-c1nnc(SCC(=O)NC2CCCC2)n1C,0,nt,-5,2,?,0
Cc1ccc(-c2nc3ccccc3nc2NN)cc1,4,31*,2,8,-6,-1
c1ccc2c(c1)nc(N1CCOCC1)c1c3ccccc3[nH]c21,0,3,2,95*,-31,-63
Cc1nc(N)sc1-c1csc(Nc2ccccn2)n1,2,13,nt,nt,nt,-39
CC(C)NC(=O)CC(=O)N/N=C/c1ccc(Br)cc1,-1,-2,-3,53*,-2,1
CCn1cc(/C=N\NC(=O)c2c[nH]c3ccccc23)c(C)n1,2,-47,3,20,5,3
O=C(O)c1ccccc1C(=O)NC1CCCc2ccccc21 (stereo unspecified),1,-6,-3,1,1,-2
COc1ccccc1C(=O)O/N=C(\N)c1ccc(Cl)cc1,4,8,2,69*,1,2
Cc1ccc(-c2cc(C(=O)Nc3nccs3)c3ccccc3n2)o1,-1,1,3,55*,-6,-30
O=C1/C(=C/c2ccco2)Oc2c1ccc(O)c2CN1CCCCC1,0,16,-4,2,13,-27
Cc1ccc(-c2ccc(/C=N/NC(=O)c3ccccc3O)o2)cc1,nt,7,4,16,-2,nt
CCCCNc1nc(N(C)c2ccccc2)nc(-n2ccnc2)n1,4,-1,2,61*,0,1
COc1ccc(-c2ccc(SCC(=O)c3ccccc3)nn2)cc1OC,5,-4,9,16,7,-7
O=C(C(=O)N1CCCc2ccccc21)c1cn(CC(=O)N2CCOCC2)c2ccccc12,3,-3,1,8,-3,-1
COc1cccc(NC(=O)Nc2ccncc2)c1,0,-5,1,22,0,1
COc1cc(CN(C2CCCCC2)S(=O)(=O)c2ccc(S(=O)(=O)N(C)C3CCCCC3)cc2)cc(OC)c1OC,0,0,3,2,-1,2
COc1cc(OC)c(NC(=O)c2cncn2-c2ccc(F)cc2)cc1Cl,0,6,4,65*,1,0
O=C(N/N=C/c1c(F)c(F)c(F)c(F)c1F)c1ccc(Cn2cc(Br)cn2)o1,-4,2,5,6,-1,2
CCOc1cc2c3c(c1)C1(Nc4ccccc4S1)C(=O)N3C(C)(C)CC2C (stereo unspecified),-2,10,3,3,17,-4
CN(C)CCN(Cc1cc2cc3c(cc2[nH]c1=O)OCO3)C(=S)NCC1CCCO1 (stereo unspecified),0,-1,1,8,-18,-1
CC(=O)c1ccccc1N(C(=O)c1ccco1)C(C(=O)NC1CCCC1)c1ccc(C)cc1 (stereo unspecified),-1,-6,4,1,-5,-1
CCOc1ccccc1NC(=O)NC(C)c1ccc2c(c1)OCO2 (stereo unspecified),-1,5,2,58*,-1,0
